For one compound, EC50 results are on record in ChEMBL document CHEMBL1154451, “Simple and efficient synthesis of novel glycosyl thiourea derivatives as potential antitumor agents” (Eur J Med Chem, 2008).

Experiment [1] is described as follows: Cytotoxicity against human PG cells after 48 hrs by MTT assay. Format: functional, cell-based. In outline:
(§1)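 Tumour cells seeded at 3–5 × 10⁴ cells/mL and cultured 24 h, then medium containing test compound at various concentrations added (plain medium for controls). Exposure 48 h, followed by MTT read-out with absorbance measured at 490 nm. EC50 values reported; compounds tested up to […].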
(Tetrazolium assays rely on reduction of a dye to a coloured formazan, in cell work by metabolically active cells.)

The subject of experiment [2] is Bel-7402. In words: Cytotoxicity against human Bel7402 cells after 48 hrs by MTT assay. Format: functional, cell-based. The settings on record: Bel-7402, 48 h. In outline:
as §1

The structures appear in SMILES notation.

What is called EC50 is the concentration giving half of the maximal effect. Read a low EC50 as a more potent agent. Consider `Cc1cn([C@H]2C[C@H](N=[N+]=[N-])[C@@H](CO)O2)c(=O)[nH]c1=O` [ZIDOVUDINE], for which the EC50 in experiment [1] was found to be 0.58 µM; in experiment [2], 4.62 µM.
